{"source": "ChEMBL document CHEMBL5678806", "about": "“NMS-P937, an orally available, specific small-molecule polo-like kinase 1 inhibitor with antitumor activity in solid and hematologic malignancies” (Mol Cancer Ther, 2012)", "key": {"[1]": {"target": "Cyclin-dependent kinase 1/cyclin B1 (Homo sapiens, UniProt P06493)", "sequence (P06493 whole entry)": "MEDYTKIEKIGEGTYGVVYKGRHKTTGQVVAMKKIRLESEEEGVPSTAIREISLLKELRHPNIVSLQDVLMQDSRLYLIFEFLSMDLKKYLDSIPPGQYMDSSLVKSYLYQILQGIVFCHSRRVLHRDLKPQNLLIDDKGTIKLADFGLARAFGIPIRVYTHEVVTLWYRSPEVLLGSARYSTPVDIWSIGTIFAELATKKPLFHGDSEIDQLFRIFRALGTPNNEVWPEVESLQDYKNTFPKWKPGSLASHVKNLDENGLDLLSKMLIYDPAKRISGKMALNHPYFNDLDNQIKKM", "sequence (P14635 whole entry, further chain)": "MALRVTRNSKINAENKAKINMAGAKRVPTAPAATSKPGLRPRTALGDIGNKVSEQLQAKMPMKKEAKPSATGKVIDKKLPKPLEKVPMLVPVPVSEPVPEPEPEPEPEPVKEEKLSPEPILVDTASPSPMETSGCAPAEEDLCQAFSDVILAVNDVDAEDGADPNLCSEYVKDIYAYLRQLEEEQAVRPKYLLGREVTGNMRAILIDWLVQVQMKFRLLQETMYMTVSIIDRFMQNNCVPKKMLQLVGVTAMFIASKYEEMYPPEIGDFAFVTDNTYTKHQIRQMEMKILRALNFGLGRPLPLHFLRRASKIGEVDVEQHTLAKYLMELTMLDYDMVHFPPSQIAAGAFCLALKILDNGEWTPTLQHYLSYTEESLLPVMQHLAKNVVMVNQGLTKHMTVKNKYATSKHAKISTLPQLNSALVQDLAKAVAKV", "test": "Inhibition of CDK1/CycB (unknown origin) in presence of [gamma-33P]ATP", "assay_type": "protein-complex assay"}, "[2]": {"target": "Serine/threonine-protein kinase haspin (Homo sapiens, UniProt Q8TF76)", "sequence (Q8TF76 whole entry)": "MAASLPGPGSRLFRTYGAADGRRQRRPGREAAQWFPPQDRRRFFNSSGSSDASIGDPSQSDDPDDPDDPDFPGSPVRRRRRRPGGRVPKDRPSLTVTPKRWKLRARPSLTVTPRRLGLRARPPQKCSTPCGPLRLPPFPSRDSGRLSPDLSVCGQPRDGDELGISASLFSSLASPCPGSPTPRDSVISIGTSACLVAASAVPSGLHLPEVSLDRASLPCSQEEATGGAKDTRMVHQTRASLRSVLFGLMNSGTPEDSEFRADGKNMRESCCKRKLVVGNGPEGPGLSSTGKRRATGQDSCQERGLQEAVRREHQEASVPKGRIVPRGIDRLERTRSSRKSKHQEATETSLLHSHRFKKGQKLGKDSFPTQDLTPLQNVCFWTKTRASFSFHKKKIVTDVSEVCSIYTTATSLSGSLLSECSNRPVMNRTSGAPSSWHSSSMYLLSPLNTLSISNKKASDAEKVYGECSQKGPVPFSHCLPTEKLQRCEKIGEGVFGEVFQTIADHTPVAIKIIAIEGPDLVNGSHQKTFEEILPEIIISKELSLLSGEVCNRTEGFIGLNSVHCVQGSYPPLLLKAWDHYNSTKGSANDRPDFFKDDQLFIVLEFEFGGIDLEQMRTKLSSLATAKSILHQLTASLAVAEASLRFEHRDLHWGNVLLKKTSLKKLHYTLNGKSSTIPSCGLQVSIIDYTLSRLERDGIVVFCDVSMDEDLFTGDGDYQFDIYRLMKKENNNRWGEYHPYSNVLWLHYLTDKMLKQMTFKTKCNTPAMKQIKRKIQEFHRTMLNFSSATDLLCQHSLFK", "test": "Inhibition of Haspin (unknown origin) in presence of [gamma-33P]ATP"}, "[3]": {"target": "Tyrosine-protein kinase SYK (Homo sapiens, UniProt P43405)", "test": "Inhibition of SYK (unknown origin) in presence of [gamma-33P]ATP"}, "[4]": {"target": "Calcium/calmodulin-dependent protein kinase type II subunit gamma (Homo sapiens) (UniProt Q13555)", "sequence (Q13555 whole entry, the tested form may be a part)": "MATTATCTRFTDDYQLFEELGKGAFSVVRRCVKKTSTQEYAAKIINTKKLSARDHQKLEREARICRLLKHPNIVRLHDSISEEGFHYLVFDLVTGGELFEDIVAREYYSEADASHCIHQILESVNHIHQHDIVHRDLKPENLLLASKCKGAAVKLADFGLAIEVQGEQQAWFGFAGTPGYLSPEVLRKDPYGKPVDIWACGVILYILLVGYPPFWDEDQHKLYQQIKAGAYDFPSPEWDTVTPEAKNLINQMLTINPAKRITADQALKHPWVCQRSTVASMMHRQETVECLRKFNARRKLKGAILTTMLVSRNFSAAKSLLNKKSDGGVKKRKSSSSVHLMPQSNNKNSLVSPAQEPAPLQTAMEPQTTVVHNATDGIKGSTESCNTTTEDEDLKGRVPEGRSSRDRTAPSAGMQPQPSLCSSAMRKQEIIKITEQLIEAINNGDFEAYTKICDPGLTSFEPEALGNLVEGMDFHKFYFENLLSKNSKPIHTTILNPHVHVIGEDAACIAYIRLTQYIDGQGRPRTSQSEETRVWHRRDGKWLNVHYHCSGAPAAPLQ", "test": "Inhibition of N-terminal 6His-tagged recombinant human CaMKIIgamma (1 to 330 residues) expressed in baculovirus infected Sf21 cells assessed as residual activity at 0.1 uM relative to control"}, "[5]": {"target": "Inhibitor of nuclear factor kappa-B kinase subunit beta (Homo sapiens) (UniProt O14920)", "test": "Inhibition of N-terminal His6 tagged recombinant full-length human IKKbeta expressed in baculovirus infected Sf21 cells assessed as residual activity at 0.1 uM relative to control"}, "[6]": {"target": "SRSF protein kinase 3 (Homo sapiens) (UniProt Q9UPE1)", "sequence (Q9UPE1 whole entry)": "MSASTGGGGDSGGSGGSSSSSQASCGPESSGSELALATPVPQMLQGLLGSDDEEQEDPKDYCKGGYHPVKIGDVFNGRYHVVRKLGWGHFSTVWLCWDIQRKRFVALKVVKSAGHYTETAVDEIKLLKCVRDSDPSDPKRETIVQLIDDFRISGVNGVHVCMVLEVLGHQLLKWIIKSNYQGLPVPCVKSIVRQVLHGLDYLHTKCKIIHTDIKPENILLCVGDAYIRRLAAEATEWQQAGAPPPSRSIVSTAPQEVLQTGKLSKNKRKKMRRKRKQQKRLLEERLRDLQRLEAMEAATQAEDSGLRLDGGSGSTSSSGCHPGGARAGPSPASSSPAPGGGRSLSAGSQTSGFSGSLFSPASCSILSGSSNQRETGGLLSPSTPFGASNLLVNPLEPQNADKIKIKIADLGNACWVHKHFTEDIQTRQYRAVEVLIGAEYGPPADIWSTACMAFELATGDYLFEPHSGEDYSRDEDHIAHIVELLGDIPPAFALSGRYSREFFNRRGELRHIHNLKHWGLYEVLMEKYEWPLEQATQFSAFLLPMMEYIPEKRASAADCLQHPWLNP", "test": "Inhibition of N-terminal 6His-tagged recombinant human full-length MSSK1 expressed in baculovirus infected Sf21 cells assessed as residual activity at 0.1 uM relative to control"}, "[7]": {"target": "Cytoplasmic tyrosine-protein kinase BMX (Homo sapiens) (UniProt P51813)", "sequence (P51813 whole entry)": "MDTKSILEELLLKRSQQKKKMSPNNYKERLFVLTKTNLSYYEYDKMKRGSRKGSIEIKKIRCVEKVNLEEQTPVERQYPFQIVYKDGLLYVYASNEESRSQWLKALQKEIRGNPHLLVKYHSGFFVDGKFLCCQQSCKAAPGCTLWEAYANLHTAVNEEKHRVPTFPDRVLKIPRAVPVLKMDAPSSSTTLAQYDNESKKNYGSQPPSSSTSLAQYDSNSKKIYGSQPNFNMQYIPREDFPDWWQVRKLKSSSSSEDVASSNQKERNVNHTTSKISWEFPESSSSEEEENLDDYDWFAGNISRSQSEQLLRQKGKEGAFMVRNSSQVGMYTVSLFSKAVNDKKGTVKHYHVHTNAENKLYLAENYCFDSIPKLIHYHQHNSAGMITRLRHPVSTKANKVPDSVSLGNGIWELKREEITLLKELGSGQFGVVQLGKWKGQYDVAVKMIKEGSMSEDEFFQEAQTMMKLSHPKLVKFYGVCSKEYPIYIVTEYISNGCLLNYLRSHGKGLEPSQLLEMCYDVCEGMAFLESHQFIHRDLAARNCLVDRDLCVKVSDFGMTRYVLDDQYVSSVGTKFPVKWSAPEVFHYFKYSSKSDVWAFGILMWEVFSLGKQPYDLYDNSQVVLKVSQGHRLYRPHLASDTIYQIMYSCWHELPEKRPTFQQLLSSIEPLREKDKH", "test": "Inhibition of recombinant human Bmx assessed as residual activity at 1 uM relative to control"}, "[8]": {"target": "Ephrin type-B receptor 3 (Homo sapiens) (UniProt P54753)", "sequence (P54753 whole entry, the tested form may be a part)": "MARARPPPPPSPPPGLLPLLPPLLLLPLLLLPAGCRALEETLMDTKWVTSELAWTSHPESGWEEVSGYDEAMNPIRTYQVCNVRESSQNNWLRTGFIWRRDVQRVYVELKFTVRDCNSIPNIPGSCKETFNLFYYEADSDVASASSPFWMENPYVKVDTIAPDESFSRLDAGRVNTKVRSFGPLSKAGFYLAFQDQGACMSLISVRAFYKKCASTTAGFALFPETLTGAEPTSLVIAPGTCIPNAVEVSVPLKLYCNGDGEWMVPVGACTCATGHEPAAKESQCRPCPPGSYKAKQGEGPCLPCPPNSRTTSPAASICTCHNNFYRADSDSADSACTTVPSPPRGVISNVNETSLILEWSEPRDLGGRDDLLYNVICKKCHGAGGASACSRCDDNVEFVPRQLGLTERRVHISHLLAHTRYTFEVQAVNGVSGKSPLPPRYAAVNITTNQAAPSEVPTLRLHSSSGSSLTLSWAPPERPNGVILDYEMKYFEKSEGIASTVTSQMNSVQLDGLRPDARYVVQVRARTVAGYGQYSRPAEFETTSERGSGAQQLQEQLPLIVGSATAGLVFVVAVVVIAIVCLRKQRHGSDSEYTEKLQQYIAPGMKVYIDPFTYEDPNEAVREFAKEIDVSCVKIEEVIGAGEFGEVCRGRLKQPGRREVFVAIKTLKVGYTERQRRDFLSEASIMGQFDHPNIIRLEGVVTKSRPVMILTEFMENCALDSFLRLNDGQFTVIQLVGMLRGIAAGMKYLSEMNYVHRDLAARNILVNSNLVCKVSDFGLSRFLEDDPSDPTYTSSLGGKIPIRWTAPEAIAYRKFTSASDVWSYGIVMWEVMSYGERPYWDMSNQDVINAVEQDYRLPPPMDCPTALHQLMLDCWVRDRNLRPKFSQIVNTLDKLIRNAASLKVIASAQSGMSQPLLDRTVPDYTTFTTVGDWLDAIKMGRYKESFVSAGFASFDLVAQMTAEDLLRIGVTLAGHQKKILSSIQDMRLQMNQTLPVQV", "test": "Inhibition of N-terminal His6-tagged recombinant human EphB3 (599 to 920 residues) expressed in baculovirus infected Sf21 cells assessed as residual activity at 1 uM relative to control"}, "[9]": {"target": "Maternal embryonic leucine zipper kinase (Homo sapiens) (UniProt Q14680)", "sequence (Q14680 whole entry, looked up, the tested form may be a part)": "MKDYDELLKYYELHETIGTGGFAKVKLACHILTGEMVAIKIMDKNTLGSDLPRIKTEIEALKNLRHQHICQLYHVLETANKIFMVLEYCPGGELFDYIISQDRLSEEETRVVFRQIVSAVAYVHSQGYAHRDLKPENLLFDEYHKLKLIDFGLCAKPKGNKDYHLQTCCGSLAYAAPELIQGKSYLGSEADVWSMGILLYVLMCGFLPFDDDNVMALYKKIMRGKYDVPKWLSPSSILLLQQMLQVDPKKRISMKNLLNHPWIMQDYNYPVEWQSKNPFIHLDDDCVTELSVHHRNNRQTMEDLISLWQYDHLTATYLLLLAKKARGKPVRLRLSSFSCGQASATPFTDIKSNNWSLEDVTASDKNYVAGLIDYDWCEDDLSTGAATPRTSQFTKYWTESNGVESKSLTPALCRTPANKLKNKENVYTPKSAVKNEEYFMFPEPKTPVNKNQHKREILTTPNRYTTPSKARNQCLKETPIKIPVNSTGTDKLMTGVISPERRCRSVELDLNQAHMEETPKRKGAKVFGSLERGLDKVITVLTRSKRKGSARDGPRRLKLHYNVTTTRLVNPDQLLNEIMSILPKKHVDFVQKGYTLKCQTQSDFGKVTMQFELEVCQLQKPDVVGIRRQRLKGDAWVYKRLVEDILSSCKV", "test": "Inhibition of N-terminal GST-tagged recombinant human MELK (1 to 340 residues) expressed in baculovirus infected Sf21 cells assessed as residual activity at 1 uM relative to control"}, "JIMT-1": {"test_system": "JIMT-1", "test": "Antiproliferative activity against human JIMT-1 cells assessed as inhibition of cell growth incubated for 72 hrs by cell-titer glo assay", "assay_type": "functional, cell-based", "settings": "JIMT-1, 72 h", "outline": "(§1)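 Cells seeded at 10,000–30,000/cm² (adherent) or 100,000/mL (nonadherent) in medium with 10% fetal calf serum; after 24 h, treated in duplicate with serial dilutions for 72 h. Viable cell number read by CellTiter-Glo luminescence; IC50 from sigmoidal fit; at least two independent experiments.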"}, "SW948": {"test_system": "SW948", "test": "Antiproliferative activity against human SW948 cells assessed as inhibition of cell growth incubated for 72 hrs by cell-titer glo assay", "assay_type": "functional, cell-based", "settings": "SW948, 72 h"}, "[10]": {"test": "Antiproliferative activity against human CL-11 cells assessed as inhibition of cell growth incubated for 72 hrs by cell-titer glo assay", "assay_type": "functional, cell-based", "settings": "CL-11, 72 h", "outline": "(§2)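 Cells seeded 10,000–30,000/cm² (adherent) or 100,000/mL (suspension) in medium with 10% fetal calf serum; after 24 h treated in duplicate with serial dilutions for 72 h. Viable cells read by CellTiter-Glo luminescence; IC50 from sigmoidal fit; at least two independent experiments.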"}, "HCT-15": {"test_system": "HCT-15", "test": "Antiproliferative activity against human HCT-15 cells assessed as inhibition of cell growth incubated for 72 hrs by cell-titer glo assay", "assay_type": "functional, cell-based", "settings": "HCT-15, 72 h", "outline": "as §1"}, "786-0": {"test_system": "786-0", "test": "Antiproliferative activity against human 786-0 cells assessed as inhibition of cell growth incubated for 72 hrs by cell-titer glo assay", "assay_type": "functional, cell-based", "settings": "786-0, 72 h", "outline": "as §2"}, "HCC78": {"test_system": "HCC78", "test": "Antiproliferative activity against human HCC78 cells assessed as inhibition of cell growth incubated for 72 hrs by cell-titer glo assay", "assay_type": "functional, cell-based", "settings": "HCC78, 72 h", "outline": "as §1"}, "CAPAN-1": {"test_system": "CAPAN-1", "test": "Antiproliferative activity against human CAPAN-1 cells assessed as inhibition of cell growth incubated for 72 hrs by cell-titer glo assay", "assay_type": "functional, cell-based", "settings": "CAPAN-1, 72 h", "outline": "as §2"}, "A-431": {"test_system": "A-431", "test": "Antiproliferative activity against human A-431 cells assessed as inhibition of cell growth incubated for 72 hrs by cell-titer glo assay", "assay_type": "functional, cell-based", "settings": "A-431, 72 h", "outline": "as §2"}, "SK-MEL-5": {"test_system": "SK-MEL-5", "test": "Antiproliferative activity against human SK-MEL-5 cells assessed as inhibition of cell growth incubated for 72 hrs by cell-titer glo assay", "assay_type": "functional, cell-based", "settings": "SK-MEL-5, 72 h"}, "THP-1": {"test_system": "THP-1", "test": "Antiproliferative activity against human THP-1 cells assessed as inhibition of cell growth incubated for 72 hrs by cell-titer glo assay", "assay_type": "functional, cell-based", "settings": "THP-1, 72 h"}, "MOLM-13": {"test_system": "MOLM-13", "test": "Antiproliferative activity against human MOLM-13 cells assessed as inhibition of cell growth incubated for 72 hrs by cell-titer glo assay", "assay_type": "functional, cell-based", "settings": "MOLM-13, 72 h", "outline": "(§3)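 Cells from ATCC or ECACC, kept in supplier-recommended medium with 1% penicillin-streptomycin at 37°C, 5% CO₂. Seeded at 10,000–30,000/cm² (adherent) or 100,000/mL (nonadherent) in medium with 10% fetal calf serum. Dosed after 24 h in duplicate with serial dilutions. Viable cells read by CellTiter-Glo 72 h later. IC50 from sigmoidal fit. At least two independent experiments.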"}, "SKM-1": {"test_system": "SKM-1", "test": "Antiproliferative activity against human SKM-1 cells assessed as inhibition of cell growth incubated for 72 hrs by cell-titer glo assay", "assay_type": "functional, cell-based", "settings": "SKM-1, 72 h"}, "MOLT-4": {"test_system": "MOLT-4", "test": "Antiproliferative activity against human MOLT-4 cells assessed as inhibition of cell growth incubated for 72 hrs by cell-titer glo assay", "assay_type": "functional, cell-based", "settings": "MOLT-4, 72 h", "outline": "as §3"}, "SUD4": {"test_system": "SUD4", "test": "Antiproliferative activity against human SU-DHL-4 cells assessed as inhibition of cell growth incubated for 72 hrs by cell-titer glo assay", "assay_type": "functional, cell-based", "settings": "SU-DHL-4, 72 h"}, "[11]": {"test": "Cmax in male cynomolgus monkey at 5 mg/kg, iv by LC-MS analysis", "assay_type": "ADME, organism-based, Macaca fascicularis", "settings": "in vivo"}, "[12]": {"test": "AUC in nu/nu mouse at 10 mg/kg, po by LC-MS analysis", "assay_type": "ADME, organism-based", "settings": "in vivo"}, "A2780": {"test_system": "A2780", "test": "Induction of cell cycle arrest in human A2780 cells assessed as accumulation of cells in G2/M phase by measuring NPM phosphorylation on Thr199 incubated for 24 hrs by Western blotting analysis", "assay_type": "functional, cell-based", "settings": "dose 0.02-0.2 µmol/L", "outline": "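A2780 ovarian carcinoma cells treated 24 h with a range of concentrations, with DMSO and nocodazole controls. 20 µg protein extract separated by SDS-PAGE and immunoblotted with chemiluminescent detection. Probed for total and phospho-Thr210 PLK1, phospho-Ser10 histone H3, phospho-Thr199 NPM and phospho-Tyr15 CDK1. Total NPM, tubulin and total CDK1 served as loading controls.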"}, "HCT-116": {"test_system": "HCT-116", "test": "Antitumor activity against human HCT-116 cells xenografted in nu/nu mouse assessed as tumor growth inhibition at 60 mg/kg administered for 10 days relative to control", "assay_type": "functional", "settings": "HCT-116, 240 h, time 10 day, read-out: TGI"}, "HL-60": {"test_system": "HL-60", "test": "Antitumor activity against human HL-60 cells xenografted in nu/nu mouse assessed as tumor growth inhibition at 60 mg/kg, po administered for 10 days relative to control", "assay_type": "functional", "settings": "HL-60, 240 h, time 10 day, read-out: TGI"}}}
{"smiles": "CN1CCN(c2ccc(OC(F)(F)F)c(Nc3ncc4c(n3)-c3c(c(C(N)=O)nn3CCO)CC4)c2)CC1", "note": "[ONVANSERTIB]", "values": [{"measurement": "IC50", "setting": "[1]", "result": "> 10", "unit": "µM"}, {"measurement": "IC50", "setting": "[2]", "result": "> 10", "unit": "µM"}, {"measurement": "IC50", "setting": "[3]", "result": "> 10", "unit": "µM"}, {"measurement": "Activity", "setting": "[4]", "result": 123, "unit": "%"}, {"measurement": "Activity", "setting": "[5]", "result": 122, "unit": "%"}, {"measurement": "Activity", "setting": "[6]", "result": 87, "unit": "%"}, {"measurement": "Activity", "setting": "[7]", "result": 85, "unit": "%"}, {"measurement": "Activity", "setting": "[8]", "result": 87, "unit": "%"}, {"measurement": "Activity", "setting": "[9]", "result": 71, "unit": "%"}, {"measurement": "IC50", "setting": "JIMT-1", "result": 0.105, "unit": "µM"}, {"measurement": "IC50", "setting": "SW948", "result": 0.124, "unit": "µM"}, {"measurement": "IC50", "setting": "[10]", "result": 0.139, "unit": "µM"}, {"measurement": "IC50", "setting": "HCT-15", "result": 0.156, "unit": "µM"}, {"measurement": "IC50", "setting": "786-0", "result": 0.129, "unit": "µM"}, {"measurement": "IC50", "setting": "HCC78", "result": 0.34, "unit": "µM"}, {"measurement": "IC50", "setting": "CAPAN-1", "result": 0.237, "unit": "µM"}, {"measurement": "IC50", "setting": "A-431", "result": 0.059, "unit": "µM"}, {"measurement": "IC50", "setting": "SK-MEL-5", "result": 0.513, "unit": "µM"}, {"measurement": "IC50", "setting": "THP-1", "result": 0.032, "unit": "µM"}, {"measurement": "IC50", "setting": "MOLM-13", "result": 0.022, "unit": "µM"}, {"measurement": "IC50", "setting": "SKM-1", "result": 0.06, "unit": "µM"}, {"measurement": "IC50", "setting": "MOLT-4", "result": 0.045, "unit": "µM"}, {"measurement": "IC50", "setting": "SUD4", "result": 0.056, "unit": "µM"}, {"measurement": "Cmax", "setting": "[11]", "result": 3000, "unit": "nM"}, {"measurement": "AUC", "setting": "[12]", "result": 2, "unit": "µM·h"}, {"measurement": "Activity", "setting": "A2780", "result": "Dose-Dependent Effect"}, {"measurement": "inhibition in vivo at 60 mg/kg", "setting": "HCT-116", "result": 89, "unit": "%"}, {"measurement": "inhibition in vivo at 60 mg/kg", "setting": "HL-60", "result": 98, "unit": "%"}]}
